# Screens: PubChem BioAssay, Broad Institute
# E-sel inducer: E-selectin induction on HUVECs; HUVEC E-selectin immunofluorescence imaging; normalized: neutral wells 0, TNF-alpha wells 100; activation, % at 7.58 µM; 260,000 compounds, 0.37% hits; AID 686992;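 active = mean E-selectin-positive cell signal at least 10% of the positive control, reached in at least 60% of replicates, without over 20% cell loss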
#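 Test system: HUVEC | Signal: Immunofluorescence imaging | Read-out: Percent E-selectin-positive cells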
# FGF22 binding-1: binders of recombinant human FGF22 by thermal shift. Q9HCT0. SYPRO orange fluorescence; percent of sucrose octasulfate shift, DMSO zero. activity (Tm shift, normalised), % at 9.99 µM. 340,000 compounds, 1.5% hits. AID 651658;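 active = mean Tm shift, scaled 0 neutral to 100 positive control, at about 1.3% or above, every replicate too, limit read from the data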
# ERAP1 inh: inhibitors of human ERAP1 aminopeptidase; recombinant ERAP1, Leu-AMC fluorescence, 60 min; AID 652197; inhibition, % at 10.7 µM; 340,000 compounds, 0.15% hits;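 active = mean replicate inhibition of at least 30%, or all replicates individually reaching that 30% level; inactive = mean below 30% and not every replicate reaching it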;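 note: 0% = neutral control wells and 100% = L-leucinethiol positive control wells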
# Target sequence (Q9NZ08 whole entry, looked up): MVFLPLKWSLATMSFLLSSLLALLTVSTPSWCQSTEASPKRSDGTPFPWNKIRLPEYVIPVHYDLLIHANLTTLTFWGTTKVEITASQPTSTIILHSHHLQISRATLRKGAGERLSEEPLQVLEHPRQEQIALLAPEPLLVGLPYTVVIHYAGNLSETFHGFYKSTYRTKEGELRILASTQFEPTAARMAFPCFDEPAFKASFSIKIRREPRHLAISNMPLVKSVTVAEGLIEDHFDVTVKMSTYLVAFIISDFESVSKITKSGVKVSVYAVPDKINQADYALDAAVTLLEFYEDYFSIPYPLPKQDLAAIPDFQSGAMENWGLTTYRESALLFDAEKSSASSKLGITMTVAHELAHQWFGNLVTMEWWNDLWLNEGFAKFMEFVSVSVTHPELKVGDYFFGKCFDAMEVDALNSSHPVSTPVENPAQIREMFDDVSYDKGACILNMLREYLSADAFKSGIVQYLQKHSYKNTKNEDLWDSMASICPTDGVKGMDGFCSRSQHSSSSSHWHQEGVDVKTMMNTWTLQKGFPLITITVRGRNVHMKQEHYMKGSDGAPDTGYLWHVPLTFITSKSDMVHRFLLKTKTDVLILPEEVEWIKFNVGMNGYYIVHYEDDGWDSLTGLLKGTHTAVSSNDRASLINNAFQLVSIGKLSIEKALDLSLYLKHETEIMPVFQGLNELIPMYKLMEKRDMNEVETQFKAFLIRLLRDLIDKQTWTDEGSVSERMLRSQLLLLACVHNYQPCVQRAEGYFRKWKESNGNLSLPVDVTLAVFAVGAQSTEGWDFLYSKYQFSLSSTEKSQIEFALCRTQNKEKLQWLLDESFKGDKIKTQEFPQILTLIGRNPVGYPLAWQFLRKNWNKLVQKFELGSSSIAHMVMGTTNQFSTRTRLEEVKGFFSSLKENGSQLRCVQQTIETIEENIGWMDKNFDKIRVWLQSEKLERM
# F508del corr: CFTR F508del correction in bronchial cells | AID 720511 | activity (quench increase), % at 7.58 µM | CFBE cells, YFP halide quenching; stimulated with forskolin plus potentiator P3; % fluorescence drop versus neutral controls | 350,000 compounds, 0.36% hits;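 active = mean added fluorescence quench of at least 8% versus neutral control, with both replicates also reaching 8%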;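 note: cells transiently co-express mutant CFTR-F508del with the halide-sensitive YFP; corrector assay measuring rescue of mutant channel to the surface after 24 h compound exposure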
# DENV2 CPE: DENV2-induced cell death inhibition; DENV2-infected cells, cytopathic effect rescue, plate reader; 350,000 compounds, 1.7% hits; CPE inhibition, % at 9.99 µM; in the data active = CPE inhibition above about 20%, passing the limit was not always enough; tested in BHK-21 cells;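 note: 0% = median of neutral control wells and 100% = median of positive control wells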
# FGF22 binding-2: FGF22 (human) binding in thermal shift. shares compounds with FGF22 binding-1. recombinant FGF22 thermal shift, SYPRO orange fluorescence. thermal shift activity, °C (ΔTm) at 38 µM. 1,000 compounds, 2% hits. AID 720646;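 active = fitted rise in melting shift crosses a set limit at or below the top valid dose tested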
# SYPRO no-protein: counter-screen for FGF22 binders: compound-only thermal shift, no protein | shares compounds with FGF22 binding-1 | compound-only SYPRO orange thermal shift counter-screen | AC50, µM (doses to about 38 µM) | 1,000 compounds, 2% hits;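 active = rising signal whose fitted curve reaches the 0.54 level within the top valid dose, showing a melting point, actives reach about 13 µM in these data; inactive = the rest, including activity in the opposite direction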; note: value is where the raw curve crosses a fixed level and not half-maximal
# An asterisk follows results filed as active; i = inactive; ? = inconclusive; . = no result shown; ! = repeats disagree; [ ] = another dose, or the depositor's remark. Rows were chosen to be rich in hits. Some 3.7% of all compounds tested hit in one or more screens of this group.
SMILES,E-sel inducer,FGF22 binding-1,ERAP1 inh,F508del corr,DENV2 CPE,FGF22 binding-2,SYPRO no-protein
Cc1ccc(S(=O)(=O)N[C@H]2C=C[C@@H](CC(=O)NCc3ccc(Cl)c(Cl)c3)O[C@H]2CO)cc1,0.3,1.3*,0.6,0.8,-6.6,0.124,i
COC(=O)C1=C(O)/C(=C\c2cc(C)n(-c3ccccc3F)c2C)N=C1C,.,0.3,3.7,6.9,-6.2,.,.
CNC[C@H]1Oc2ccc(NC(=O)Nc3ccc(OC)cc3)cc2C(=O)N([C@H](C)CO)C[C@@H]1C,.,1.4*,-5.0,0.3,8.6,0.098[42 µM],i
COc1ccc(NC(=O)Nc2cccc3c2O[C@H](CN(C)Cc2ccc(Oc4ccccc4)cc2)[C@@H](C)CN([C@H](C)CO)C3=O)cc1,-3.5,0.0,-2.1,-2.9,-3.8,.,.
C[C@@H]1CN([C@H](C)CO)S(=O)(=O)c2ccc(-c3ccc(F)cc3)cc2O[C@@H]1CN(C)C(=O)Nc1ccccc1F,0.0,1.8*,-0.9,0.7,.,0.119,i
C[C@H](CO)N1C[C@H](C)[C@@H](CN(C)C(=O)Nc2ccccc2)Oc2ccc(NS(=O)(=O)c3cn(C)cn3)cc2CC1=O,0.5,0.1,1.2,2.5,-4.1,.,.
CCCN(C)C[C@H]1Oc2cc(C#Cc3ccc(F)cc3)ccc2S(=O)(=O)N([C@H](C)CO)C[C@@H]1C,0.2,1.7*!,-1.6,-0.8,1.0,-0.192,i
C[C@H]1CN([C@@H](C)CO)S(=O)(=O)c2ccc(C#CC3CCCCC3)cc2O[C@@H]1CN(C)C,0.7,1.3*,-7.4,0.2,8.4,0.143[42 µM],i
O=C(Nc1ccccc1)O/N=C/c1ccc(F)cc1,.,1.4*,1.2,-7.5,13.5,-0.08,i
Cc1nn(C)cc1NC(=O)C[C@H]1CC[C@@H]2[C@@H](COc3ccc(NC(=O)NC(C)C)cc3C(=O)N2C)O1,0.1,1.6*,0.6,-0.1,6.1,0.039,i
O=C(c1ccc(N2CCN(C(=O)c3ccc(F)c(F)c3)CC2)cc1)c1cccc(F)c1,-0.8,0.1,-1.8,-1.6,?,.,.
NC(=O)c1ccsc1NC(=O)COC(=O)CCCOc1ccccc1,-0.2,1.9*,-0.4,-0.1,0.6,0.118,i
COc1ccc(-c2ccc3c(c2)O[C@@H](CN(C)C(C)=O)[C@@H](C)CN([C@@H](C)CO)S3(=O)=O)cc1,0.1,-0.3,2.0,-0.6,-13.0,.,.
C[C@H](CO)N1C[C@H](C)[C@H](CN(C)C(=O)c2ccccc2)Oc2cc(Br)ccc2S1(=O)=O,-2.6,-0.1,-1.9,2.2,-0.5,.,.
NNC(=O)CN1C(=O)C2(OCCO2)c2ccccc21,-1.4,29.6*,-1.5,0.6,-4.1,0.05,i
CC(C)C[C@H]1CN([C@@H](CC(C)C)CN2CCCC2CN2C(=S)NC[C@@H]2Cc2ccc(O)cc2)C(=S)N1CCc1ccccc1 (stereo partly specified),13.3,0.2,-6.6,-0.7,3.5,.,.
Cc1noc(C)c1NC(=O)Nc1cccc2c1O[C@H](CN(C)S(=O)(=O)c1ccc(F)cc1)[C@@H](C)CN([C@H](C)CO)C2=O,-1.8,-0.1,0.1,0.6,-1.3,.,.
COc1ccc(C(C)(NC(C)=O)c2nc(-c3ccncc3)cs2)cc1 (stereo unspecified),-0.1,18.1*,2.3,-0.2,?,0.046,i
O=C(C1CCCC1)N1CCC(CC2CC(c3ccc(Cl)cc3)=NO2)(C(=O)NCC2CCCCC2)CC1 (stereo unspecified),-0.2,0.2,0.5,2.4,-9.3,.,.
C[C@@H]1CN([C@H](C)CO)C(=O)Cc2cc(NC(=O)Nc3ccc(C(F)(F)F)cc3)ccc2O[C@@H]1CN(C)Cc1ccc(Oc2ccccc2)cc1,-11.2,0.7,.,0.1,-5.7,.,.
COc1ccc(Cc2nnc(NS(=O)(=O)c3ccccc3)s2)cc1,2.7,26.2*,9.1,-0.8,4.9,0.06,i
CCOc1cc(/C=N/NC(=O)c2ccc3c(c2)OCCO3)cc(Br)c1O,.,42.2,-9.9,-1.3,11.1,.,.
O=S(=O)(Nc1cc(Cl)ccc1-n1cncn1)c1ccc(F)cc1,1.3,1.5*,0.3,1.9,0.6,-0.013,i
O=C(O)CCN(Cc1ccccc1)S(=O)(=O)c1ccccc1Cl,0.7,2.9*,1.0,5.1,-2.6,-0.164,i
CN(C(=O)CCc1nnc(CCCCc2ccccc2)o1)C1CCOCC1,.,1.4*,-1.9,-1.4,-1.5,0.034,i
Cc1ccc(-c2cnc3c(c2)C(=O)N([C@H](C)CO)C[C@@H](C)[C@H](CN(C)C(=O)c2cccc(F)c2)O3)cc1,-0.5,0.2,-1.0,1.1,-1.7,.,.
COc1ccc(N(C)S(=O)(=O)c2cccc(C(=O)Nc3ccc(N4CCOCC4)cc3)c2)cc1,-0.7,2.3*,-1.2,2.2,9.2,0.116,i
